# From ChEMBL document CHEMBL4028916, “A Dipolar Cycloaddition Reaction To Access 6-Methyl-4,5,6,7-tetrahydro-1H-[1,2,3]triazolo[4,5-c]pyridines Enables the Discovery Synthesis and Preclinical Profiling of a P2X7 Antagonist Clinical Candidate” (J Med Chem, 2018)
# Legend:
# [1] = Half life in cynomolgus monkey at 0.125 mg/kg, iv by LC-MS/MS method; assay type: ADME, organism-based, Macaca fascicularis; conditions: in vivo
# How it was run: (§1)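 Single-dose PK in male Sprague-Dawley rats, beagle dogs or cynomolgus monkeys, given i.v. and p.o. as a solution in 50% PEG400/50% water or 20% HP-β-CD. Plasma measured by LC–MS/MS; parameters from noncompartmental analysis.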
# [2] = Half life in Sprague-Dawley rat at 0.5 mg/kg, iv by LC-MS/MS method; assay type: ADME, organism-based; conditions: in vivo; how it was run: as §1
# [3] = Drug uptake in Sprague-Dawley rat plasma administered at 10 mg/kg, po measured after 6.0 hrs; assay type: ADME, organism-based
# How it was run: (§2)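 Male Sprague Dawley rats (300–400 g) given 10 mg/kg p.o. One compound was dosed as a 0.5% HPMC suspension and the other as a 20% HP-β-cyclodextrin solution. Two animals per time point were killed with CO2 at 0.5, 2 and 6 h, and plasma and brain drug levels were taken. Data are mean ± SEM (n=2).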
# [4] = Oral bioavailability in Sprague-Dawley rat at […] by LC-MS/MS method; assay type: ADME, organism-based; conditions: in vivo
# [5] = Clearance in cynomolgus monkey at 0.125 mg/kg, iv or 0.625 mg/kg, po by LC-MS/MS method; assay type: ADME, organism-based, Macaca fascicularis; conditions: in vivo
# [6] = Drug uptake in Sprague-Dawley rat plasma administered at 10 mg/kg, po measured after 0.5 hrs; assay type: ADME, organism-based; how it was run: as §2
# [7] = Half life in Beagle dog at 0.125 mg/kg, iv by LC-MS/MS method; assay type: ADME, organism-based, Canis lupus familiaris; conditions: in vivo
# [8] = Drug uptake in Sprague-Dawley rat brain administered at 10 mg/kg, po measured after 6.0 hrs; assay type: ADME, organism-based; how it was run: as §2
# [9] = Partition coefficient, log D of the compound at pH 7.4; assay type: physicochemical; conditions: octanol/water
# [10] = Volume of distribution at steady state in Sprague-Dawley rat at 0.5 mg/kg, iv or […], po by LC-MS/MS method; assay type: ADME, organism-based; conditions: in vivo, read-out: Vdss
# [11] = Volume of distribution at steady state in Beagle dog at 0.125 mg/kg, iv or 0.625 mg/kg, po by LC-MS/MS method; assay type: ADME, organism-based, Canis lupus familiaris; conditions: in vivo, read-out: Vdss
# [12] = AUC (24 hrs) in cynomolgus monkey at 0.125 mg/kg, iv or 0.625 mg/kg, po by LC-MS/MS method; assay type: ADME, organism-based, Macaca fascicularis; conditions: in vivo
# [13] = Clearance in Sprague-Dawley rat at 0.5 mg/kg, iv or […], po by LC-MS/MS method; assay type: ADME, organism-based; conditions: in vivo
# [14] = AUC (24 hrs) in Sprague-Dawley rat at 0.5 mg/kg, iv or […], po by LC-MS/MS method; assay type: ADME, organism-based; conditions: in vivo
# [15] = Oral bioavailability in cynomolgus monkey at 0.625 mg/kg by LC-MS/MS method; assay type: ADME, organism-based, Macaca fascicularis; conditions: in vivo; how it was run: as §1
# [16] = Drug uptake in Sprague-Dawley rat plasma administered at 10 mg/kg, po measured after 2.0 hrs; assay type: ADME, organism-based; how it was run: as §2
# [17] = AUC in rat dosed at 250 mg/kg, po for 4 days; assay type: ADME, organism-based; conditions: in vivo
# [18] = Cmax in cynomolgus monkey at 0.125 mg/kg, iv or 0.625 mg/kg, po by LC-MS/MS method; assay type: ADME, organism-based, Macaca fascicularis; conditions: in vivo
# [19] = Cmax in dog at 300 mg/kg, po for 5 days; assay type: ADME, organism-based, Canis lupus familiaris; parameters: dose 300 mg/kg, route oral; conditions: in vivo
# [20] = Drug uptake in Sprague-Dawley rat brain administered at 10 mg/kg, po measured after 0.5 hrs; assay type: ADME, organism-based; how it was run: as §2
# [21] = Apparent permeability across basolateral to apical side in human Caco2 cells; assay type: ADME, cell-based; conditions: Caco-2
# How it was run: (§3)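 Caco-2 bidirectional permeability, reported as Papp B-A/A-B (×10⁻⁶ cm/s).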
# [22] = Cmax in rat at 250 mg/kg, po for 4 days; assay type: ADME, organism-based; parameters: dose 250 mg/kg, route oral; conditions: in vivo
# [23] = Drug uptake in Sprague-Dawley rat brain administered at 10 mg/kg, po measured after 2.0 hrs; assay type: ADME, organism-based; how it was run: as §2
# [24] = AUC in dog at 300 mg/kg, po for 5 days; assay type: ADME, organism-based, Canis lupus familiaris; conditions: in vivo
# [25] = Cmax in Sprague-Dawley rat at 0.5 mg/kg, iv or […], po by LC-MS/MS method; assay type: ADME, organism-based; conditions: in vivo
# [26] = Apparent permeability across apical to basolateral side in human Caco2 cells; assay type: ADME, cell-based; conditions: Caco-2; how it was run: as §3
# [27] = Volume of distribution at steady state in cynomolgus monkey at 0.125 mg/kg, iv or 0.625 mg/kg, po by LC-MS/MS method; assay type: ADME, organism-based, Macaca fascicularis; conditions: in vivo, read-out: Vdss
# [28] = Cmax in Beagle dog at 0.125 mg/kg, iv or 0.625 mg/kg, po by LC-MS/MS method; assay type: ADME, organism-based, Canis lupus familiaris; conditions: in vivo
# [29] = Clearance in Beagle dog at 0.125 mg/kg, iv or 0.625 mg/kg, po by LC-MS/MS method; assay type: ADME, organism-based, Canis lupus familiaris; conditions: in vivo
# [30] = Oral bioavailability in Beagle dog at 0.625 mg/kg by LC-MS/MS method; assay type: ADME, organism-based, Canis lupus familiaris; conditions: in vivo; how it was run: as §1
# [31] = AUC (24 hrs) in Beagle dog at 0.125 mg/kg, iv or 0.625 mg/kg, po by LC-MS/MS method; assay type: ADME, organism-based, Canis lupus familiaris; conditions: in vivo
# [32] = Clearance in Beagle dog at […], iv or 1.25 mg/kg, po by LC-MS/MS method; assay type: ADME, organism-based, Canis lupus familiaris; conditions: in vivo
# [33] = Cmax in Sprague-Dawley rat at 1 mg/kg, iv or 5 mg/kg, po by LC-MS/MS method; assay type: ADME, organism-based; conditions: in vivo
# [34] = Cmax in Beagle dog at […], iv or 1.25 mg/kg, po by LC-MS/MS method; assay type: ADME, organism-based, Canis lupus familiaris; conditions: in vivo
# [35] = Volume of distribution at steady state in Sprague-Dawley rat at 1 mg/kg, iv or 5 mg/kg, po by LC-MS/MS method; assay type: ADME, organism-based; conditions: in vivo, read-out: Vdss
# [36] = AUC (24 hrs) in cynomolgus monkey at 0.5 mg/kg, iv or […], po by LC-MS/MS method; assay type: ADME, organism-based, Macaca fascicularis; conditions: in vivo
# Cavia porcellus = organism: Cavia porcellus; experiment: Toxicity in guinea pig; conditions: in vivo
# [37] = AUC in dog at 10 mg/kg, po for 5 days; assay type: ADME, organism-based, Canis lupus familiaris; conditions: in vivo
# [38] = Oral bioavailability in Beagle dog at 1.25 mg/kg by LC-MS/MS method; assay type: ADME, organism-based, Canis lupus familiaris; conditions: in vivo; how it was run: as §1
# Plasma = experiment: Plasma concentration in dog; assay type: ADME, Canis lupus familiaris
# [39] = Oral bioavailability in cynomolgus monkey at […] by LC-MS/MS method; assay type: ADME, organism-based, Macaca fascicularis; conditions: in vivo
# [40] = Volume of distribution at steady state in Beagle dog at […], iv or 1.25 mg/kg, po by LC-MS/MS method; assay type: ADME, organism-based, Canis lupus familiaris; conditions: in vivo, read-out: Vdss
# [41] = AUC (24 hrs) in Sprague-Dawley rat at 1 mg/kg, iv or 5 mg/kg, po by LC-MS/MS method; assay type: ADME, organism-based; conditions: in vivo
# [42] = Clearance in cynomolgus monkey at 0.5 mg/kg, iv or […], po by LC-MS/MS method; assay type: ADME, organism-based, Macaca fascicularis; conditions: in vivo
# [43] = Half life in cynomolgus monkey at 0.5 mg/kg, iv by LC-MS/MS method; assay type: ADME, organism-based, Macaca fascicularis; conditions: in vivo; how it was run: as §1
# [44] = Cmax in rat at 125 mg/kg, po for 5 days; assay type: ADME, organism-based; parameters: dose 125 mg/kg, route oral; conditions: in vivo
# [45] = Oral bioavailability in Sprague-Dawley rat at 5 mg/kg by LC-MS/MS method; assay type: ADME, organism-based; conditions: in vivo; how it was run: as §1
# [46] = Volume of distribution at steady state in cynomolgus monkey at 0.5 mg/kg, iv or […], po by LC-MS/MS method; assay type: ADME, organism-based, Macaca fascicularis; conditions: in vivo, read-out: Vdss
# [47] = Plasma concentration in guinea pig; assay type: ADME, Cavia porcellus
# [48] = Cmax in dog at 10 mg/kg, po for 5 days; assay type: ADME, organism-based, Canis lupus familiaris; parameters: dose 10 mg/kg, route oral; conditions: in vivo
# [49] = AUC (24 hrs) in Beagle dog at […], iv or 1.25 mg/kg, po by LC-MS/MS method; assay type: ADME, organism-based, Canis lupus familiaris; conditions: in vivo
# [50] = Half life in Beagle dog at […], iv by LC-MS/MS method; assay type: ADME, organism-based, Canis lupus familiaris; conditions: in vivo
# [51] = Cmax in cynomolgus monkey at 0.5 mg/kg, iv or […], po by LC-MS/MS method; assay type: ADME, organism-based, Macaca fascicularis; conditions: in vivo
# [52] = AUC in rat at 125 mg/kg, po for 5 days; assay type: ADME, organism-based; conditions: in vivo
# [53] = Clearance in Sprague-Dawley rat at 1 mg/kg, iv or 5 mg/kg, po by LC-MS/MS method; assay type: ADME, organism-based; conditions: in vivo
# [54] = Half life in Sprague-Dawley rat at 1 mg/kg, iv by LC-MS/MS method; assay type: ADME, organism-based; conditions: in vivo; how it was run: as §1
# Canis familiaris = organism: Canis familiaris; experiment: Toxicity in dog; parameters: species or system Canis lupus familiaris; conditions: in vivo
compound,measurement,setting,value
C[C@H]1Cc2c(nnn2-c2ncc(F)cn2)CN1C(=O)c1cccc(C(F)(F)F)c1F,half-life,[1],0.9 h
same,half-life,[2],2.5 h
same,concentration at 6 h,[3],1050 ng/mL
same,bioavailability,[4],90%
same,clearance,[5],26 mL/min/kg
same,concentration at 0.5 h,[6],855 ng/mL
same,half-life,[7],8.8 h
same,concentration at 6 h,[8],1620 ng/mL
same,logD,[9],2.23
same,Vd,[10],2.5 L/kg
same,Vd,[11],2.6 L/kg
same,AUC at 24 h,[12],122 ng·h/mL
same,clearance,[13],12 mL/min/kg
same,AUC at 24 h,[14],3190 ng·h/mL
same,bioavailability,[15],30%
same,concentration at 2 h,[16],1880 ng/mL
same,AUC at 96 h,[17],108000 ng·h/mL
same,Cmax,[18],36 ng/mL
same,Cmax,[19],5330 ng/mL
same,concentration at 0.5 h,[20],1060 ng/mL
same,Papp B→A,[21],73 ×10⁻⁶ cm/s
same,Cmax,[22],9260 ng/mL
same,concentration at 2 h,[23],2390 ng/mL
same,AUC at 120 h,[24],78400 ng·h/mL
same,Cmax,[25],541 ng/mL
same,Papp A→B,[26],49 ×10⁻⁶ cm/s
same,Vd,[27],1.7 L/kg
same,Cmax,[28],305 ng/mL
same,clearance,[29],3.8 mL/min/kg
same,bioavailability,[30],123%
same,AUC at 24 h,[31],3040 ng·h/mL
C[C@H]1Cc2c(nnn2-c2ncc(F)cn2)CN1C(=O)c1ccnc(C(F)(F)F)c1F [ZANVIPIXANT],concentration at 6 h,[3],2440 ng/mL
same,clearance,[32],0.8 mL/min/kg
same,concentration at 0.5 h,[6],3190 ng/mL
same,Cmax,[33],1750 ng/mL
same,Cmax,[34],1120 ng/mL
same,concentration at 6 h,[8],1990 ng/mL
same,logD,[9],1.65
same,Vd,[35],1.7 L/kg
same,AUC at 24 h,[36],16300 ng·h/mL
same,NOAEL,Cavia porcellus,1850 ng/mL
same,concentration at 2 h,[16],3430 ng/mL
same,AUC at 120 h,[37],167000 ng·h/mL
same,bioavailability,[38],98%
same,Cp,Plasma,2820 ng/mL
same,bioavailability,[39],97%
same,Vd,[40],1.4 L/kg
same,concentration at 0.5 h,[20],3040 ng/mL
same,AUC at 24 h,[41],17500 ng·h/mL
same,Papp B→A,[21],45 ×10⁻⁶ cm/s
same,clearance,[42],2.6 mL/min/kg
same,half-life,[43],6 h
same,Cmax,[44],26000 ng/mL
same,concentration at 2 h,[23],2910 ng/mL
same,bioavailability,[45],81%
same,Vd,[46],1.3 L/kg
same,Cp,[47],4095 ng/mL
same,Papp A→B,[26],35 ×10⁻⁶ cm/s
same,Cmax,[48],10700 ng/mL
same,AUC at 24 h,[49],23300 ng·h/mL
same,half-life,[50],21.2 h
same,Cmax,[51],1860 ng/mL
same,AUC at 120 h,[52],291000 ng·h/mL
same,clearance,[53],3.7 mL/min/kg
same,half-life,[54],5.6 h
same,NOAEL,Canis familiaris,1280 ng/mL
